In ChEMBL document CHEMBL3352384, “Synthesis and biological activity of new salicylanilide N,N-disubstituted carbamates and thiocarbamates” (Bioorg Med Chem, 2014):
≈ marks a conversion by molar mass, not a printed value.

Assays:
[1] = Inhibition of Mycobacterium tuberculosis H37Rv isocitrate lyase assessed as glyoxylate phenyl hydrazone formation at 10 uM
HepG2 = assay: Cytotoxicity against human HepG2 cells assessed as reduction in cell viability after 24 hrs by MTS assay; format: cell-based; conditions: HepG2, 24 h
In short: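 HepG2 hepatocellular carcinoma cells (passage 3–4) were grown in Eagle's MEM with 10% FBS, 1% L-glutamine and non-essential amino acids. Compounds were added from DMSO at eight concentrations in triplicate, with 10% DMSO as the 0% viability control. Viability was read by tetrazolium salt reduction (CellTiter 96 AQueous One). IC50 is the concentration reducing viability to 50% of control.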

[2] = Selectivity index, ratio of IC50 for human HepG2 cells to MIC for atypical mycobacteria
In short: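 Selectivity index = HepG2 IC50 / MIC. HepG2 cells (passage 3–4) grown in Eagle's MEM with 10% FBS, L-glutamine and non-essential amino acids. Compounds added from DMSO, eight concentrations in triplicate, tetrazolium-reduction colorimetric read-out. IC50 is the concentration reducing viability to 50% of control; 10% DMSO as 0% viability.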

Mycobacterium avium [3] = assay: Antimycobacterial activity against Isoniazid, rifampicin, ofloxacin and ethambutol-resistant Mycobacterium avium 330/88 assessed as complete growth inhibition after 14 days; format: functional; conditions: 330/88, 336 h
In short: (§1)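 M. tuberculosis 331/88 (H37Rv) inoculum diluted 10-3, M. avium 330/88 diluted 10-5. MIC is the lowest concentration giving complete growth inhibition. Isoniazid and p-aminosalicylic acid as references. Quadruplicate, repeated twice.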

[4] = test system: Mycobacterium tuberculosis; assay: Antimycobacterial activity against Mycobacterium tuberculosis H37Rv 331/88 assessed as complete growth inhibition after 21 days; format: functional; conditions: H37Rv 331/88, 504 h; in short: as §1
Mycobacterium avium [5] = assay: Antimycobacterial activity against Isoniazid, rifampicin, ofloxacin and ethambutol-resistant Mycobacterium avium 330/88 assessed as complete growth inhibition after 21 days; format: functional; conditions: 330/88, 504 h; in short: as §1
Mycobacterium kansasii [6] = assay: Antimycobacterial activity against Mycobacterium kansasii 235/80 assessed as complete growth inhibition after 21 days; format: functional; conditions: 235/80, 504 h
In short: (§2)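 Dilutions of M. kansasii inoculum were 10-4 for strain 235/80 and 10-5 for clinical isolate 6509/96. MIC was the lowest concentration giving complete growth inhibition, run in quadruplicate and repeated twice.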

Mycobacterium kansasii [7] = assay: Antimycobacterial activity against Mycobacterium kansasii 235/80 assessed as complete growth inhibition after 14 days; format: functional; conditions: 235/80, 336 h; in short: as §2
Mycobacterium kansasii [8] = assay: Antimycobacterial activity against Mycobacterium kansasii 235/80 assessed as complete growth inhibition after 7 days; format: functional; conditions: 235/80, 168 h; in short: as §2
Mycobacterium kansasii [9] = assay: Antimycobacterial activity against clinical isolate Mycobacterium kansasii 6509/96 assessed as complete growth inhibition after 14 days; format: functional; conditions: 6509/96, 336 h; in short: as §2
Mycobacterium kansasii [10] = assay: Antimycobacterial activity against clinical isolate Mycobacterium kansasii 6509/96 assessed as complete growth inhibition after 21 days; format: functional; conditions: 6509/96, 504 h; in short: as §2
[11] = test system: Mycobacterium tuberculosis; assay: Antimycobacterial activity against Mycobacterium tuberculosis H37Rv 331/88 assessed as complete growth inhibition after 14 days; format: functional; conditions: H37Rv 331/88, 336 h; in short: as §1
[12] = Selectivity index, ratio of IC50 for human HepG2 cells to MIC for Mycobacterium tuberculosis H37Rv; format: toxicity, cell-based; conditions: read-out: Selectivity Index
In short: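 Selectivity index = HepG2 IC50 / MIC. HepG2 cells (passage 3–4) grown in Eagle's MEM with 10% FBS, L-glutamine and non-essential amino acids. Compounds added from DMSO, eight concentrations in triplicate, tetrazolium-reduction colorimetric read-out.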

Mycobacterium kansasii [13] = assay: Antimycobacterial activity against clinical isolate Mycobacterium kansasii 6509/96 assessed as complete growth inhibition after 7 days; format: functional; conditions: 6509/96, 168 h; in short: as §2

Row | SMILES | inhibition [1] [%] | IC50 (HepG2) [µM] | Selectivity Index [2] | MIC (Mycobacterium avium [3]) [µM] | MIC [4] [µM] | MIC (Mycobacterium avium [5]) [µM] | MIC (Mycobacterium kansasii [6]) [µM] | MIC (Mycobacterium kansasii [7]) [µM] | MIC (Mycobacterium kansasii [8]) [µM] | MIC (Mycobacterium kansasii [9]) [µM] | MIC (Mycobacterium kansasii [10]) [µM] | MIC [11] [µM] | selectivity ratio [12] | MIC (Mycobacterium kansasii [13]) [µM]
1 | CN(C(=O)Oc1ccc(Cl)cc1C(=O)Nc1ccc(Br)cc1)c1ccccc1 | 14 | 945 | <=29.5 | 250 (≈ 115 µg/mL) | 32 (≈ 14.7 µg/mL) | 250 (≈ 115 µg/mL) | 125 (≈ 57.5 µg/mL) | 125 (≈ 57.5 µg/mL) | 32 (≈ 14.7 µg/mL) | 62.5 (≈ 28.7 µg/mL) | 125 (≈ 57.5 µg/mL) | 32 (≈ 14.7 µg/mL) | 29.5 | 32 (≈ 14.7 µg/mL)
2 | O=C(Nc1ccccc1)c1ccccc1OC(=O)N(c1ccccc1)c1ccccc1 | 8 | 211 | 1.7 | 62.5 (≈ 25.5 µg/mL) | 125 (≈ 51.1 µg/mL) | 62.5 (≈ 25.5 µg/mL) | 125 (≈ 51.1 µg/mL) | 125 (≈ 51.1 µg/mL) | 62.5 (≈ 25.5 µg/mL) | 125 (≈ 51.1 µg/mL) | 125 (≈ 51.1 µg/mL) | 125 (≈ 51.1 µg/mL) | 1.7 | 125 (≈ 51.1 µg/mL)
3 | O=C(Nc1ccccc1)c1ccccc1O [SALICYLANILIDE] | 9 | 89.8 | 0.36 | 125 (≈ 26.7 µg/mL) | 125 (≈ 26.7 µg/mL) | 250 (≈ 53.3 µg/mL) | 250 (≈ 53.3 µg/mL) | 250 (≈ 53.3 µg/mL) | 125 (≈ 26.7 µg/mL) | 250 (≈ 53.3 µg/mL) | 250 (≈ 53.3 µg/mL) | 32 (≈ 6.82 µg/mL) | 0.7 | 125 (≈ 26.7 µg/mL)
4 | CN(C(=O)Oc1ccc(Cl)cc1C(=O)Nc1ccc(F)cc1)c1ccccc1 | 14 | 512 | <=8.2 | 250 (≈ 99.7 µg/mL) | 62.5 (≈ 24.9 µg/mL) | 250 (≈ 99.7 µg/mL) | 125 (≈ 49.9 µg/mL) | 125 (≈ 49.9 µg/mL) | 62.5 (≈ 24.9 µg/mL) | 125 (≈ 49.9 µg/mL) | 125 (≈ 49.9 µg/mL) | 32 (≈ 12.8 µg/mL) | 8.2 | 62.5 (≈ 24.9 µg/mL)
5 | O=C(Nc1ccc(C(F)(F)F)cc1)c1cc(Cl)ccc1OC(=O)N(c1ccccc1)c1ccccc1 | 21 | > 100 |  | 250 (≈ 128 µg/mL) | 125 (≈ 63.9 µg/mL) | 250 (≈ 128 µg/mL) | 125 (≈ 63.9 µg/mL) | 125 (≈ 63.9 µg/mL) | 125 (≈ 63.9 µg/mL) | 125 (≈ 63.9 µg/mL) | 125 (≈ 63.9 µg/mL) | 125 (≈ 63.9 µg/mL) |  | 125 (≈ 63.9 µg/mL)
6 | CN(C(=O)Oc1ccccc1C(=O)Nc1ccccc1)c1ccccc1 | 3 | 280 | <=1.1 | > 1000 | 250 (≈ 86.6 µg/mL) | > 1000 | 500 (≈ 173 µg/mL) | 500 (≈ 173 µg/mL) | 250 (≈ 86.6 µg/mL) | 500 (≈ 173 µg/mL) | 1000 (≈ 346 µg/mL) | 250 (≈ 86.6 µg/mL) | 1.1 | 250 (≈ 86.6 µg/mL)
7 | O=C(O)CC[N+](=O)[O-] | 25 | 692 | <0.7 | > 1000 | > 1000 | > 1000 | > 1000 | > 1000 | > 1000 | > 1000 | > 1000 |  | < 0.7 | > 1000
8 | CN(C)C(=O)Oc1ccc(Cl)cc1C(=O)Nc1ccc(C(F)(F)F)cc1 | 11 | 6510 |  | 250 (≈ 96.7 µg/mL) | > 1000 | 250 (≈ 96.7 µg/mL) | 250 (≈ 96.7 µg/mL) | 250 (≈ 96.7 µg/mL) | 250 (≈ 96.7 µg/mL) | 250 (≈ 96.7 µg/mL) | 250 (≈ 96.7 µg/mL) | > 1000 |  | 250 (≈ 96.7 µg/mL)
9 | O=C(Nc1ccc(Br)cc1)c1cc(Cl)ccc1OC(=O)N(c1ccccc1)c1ccccc1 | 19 | > 100 |  | 250 (≈ 130 µg/mL) | 250 (≈ 130 µg/mL) | 250 (≈ 130 µg/mL) | 125 (≈ 65.2 µg/mL) | 125 (≈ 65.2 µg/mL) | 32 (≈ 16.7 µg/mL) | 62.5 (≈ 32.6 µg/mL) | 62.5 (≈ 32.6 µg/mL) | 250 (≈ 130 µg/mL) |  | 32 (≈ 16.7 µg/mL)
